Laboratory results reported in ChEMBL document CHEMBL3259768, “Structure-activity relationships for vitamin D3-based aromatic a-ring analogues as hedgehog pathway inhibitors” (J Med Chem, 2014).

Assays:
[1] = Inhibition of hedgehog signaling pathway-mediated GLI1 mRNA expression in mouse C3H10T1/2 cells assessed as residual activity at 5 uM after 24 hrs by RT-PCR analysis relative to 20alpha-hydroxycholesterol/22(S)-hydroxycholesterol; format: cell-based; settings: C3H 10T1/2
Method in brief: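 C3H10T1/2 cells co-treated with analogue and the oxysterol Hh activators 20α-hydroxycholesterol plus 22(S)-hydroxycholesterol (5 μM each) for 24 h. Gli1 mRNA measured by qPCR as % of OHC-only control (100%). Analogue at 5 μM, or at 0.5 μM where stated.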

[2] = target: T1, Vitamin D3 receptor (Mus musculus) (UniProt P48281); test: Activation of VDR in mouse C3H10T1/2 cells assessed as upregulation of CYP24A1 mRNA expression at 5 uM after 24 hrs by RT-PCR analysis relative to DMSO-treated control; format: cell-based; settings: C3H 10T1/2
T1 sequence (whole entry): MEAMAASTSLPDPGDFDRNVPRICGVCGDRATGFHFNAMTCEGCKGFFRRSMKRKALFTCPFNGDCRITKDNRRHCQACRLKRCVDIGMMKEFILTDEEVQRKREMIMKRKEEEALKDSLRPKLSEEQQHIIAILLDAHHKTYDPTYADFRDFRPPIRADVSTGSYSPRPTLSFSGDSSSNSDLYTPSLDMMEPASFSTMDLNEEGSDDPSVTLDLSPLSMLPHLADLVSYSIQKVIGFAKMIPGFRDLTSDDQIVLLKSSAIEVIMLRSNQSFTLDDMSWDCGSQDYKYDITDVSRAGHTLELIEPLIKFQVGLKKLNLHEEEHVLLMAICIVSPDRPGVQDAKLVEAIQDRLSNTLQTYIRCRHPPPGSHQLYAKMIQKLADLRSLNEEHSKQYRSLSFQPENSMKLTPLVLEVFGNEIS
Method in brief: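 Cyp24A1 mRNA read by qPCR after 24 h exposure at 5 μM. Up-regulation normalized to DMSO control, set to 1.0.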

SMILES	fold change (FC) [2]	Activity [1] [%]
CC(C)CCC[C@@H](C)[C@H]1CC[C@H]2[C@@H](OC(=O)c3ccc(N(C)C)cc3)CCC[C@]12C	1.4	107
CC(C)CCC[C@@H](C)[C@H]1CC[C@H]2[C@@H](OC(=O)c3ccc4cc(O)ccc4c3)CCC[C@]12C	0.8	91.9
CC(C)CCC[C@@H](C)[C@H]1CC[C@H]2[C@@H](OC(=O)c3ccsc3)CCC[C@]12C	1.3	109
CC(C)CCC[C@@H](C)[C@H]1CC[C@H]2[C@@H](OC(=O)c3ccc(Cl)cc3)CCC[C@]12C	0.8	77.7
CC(C)CCC[C@@H](C)[C@H]1CC[C@H]2[C@@H](O)CCC[C@]12C	3.6	46.4
CC(C)CCC[C@@H](C)[C@H]1CC[C@H]2[C@@H](OC(=O)c3ccncc3)CCC[C@]12C	14.7	51.1
CC(C)CCC[C@@H](C)[C@H]1CC[C@H]2[C@@H](OC(=O)c3ccc4ccccc4c3)CCC[C@]12C	3	77.4
CC(C)CCC[C@@H](C)[C@H]1CC[C@H]2[C@@H](OC(=O)c3cccnc3)CCC[C@]12C	17.1	20.7
CC(C)CCC[C@@H](C)[C@H]1CC[C@H]2[C@@H](OC(=O)c3ncccc3O)CCC[C@]12C	3.1	36.5
CC(C)CCC[C@@H](C)[C@H]1CC[C@H]2[C@@H](OC(=O)c3cccc4cc(O)ccc34)CCC[C@]12C	4.7	103
CC(C)CCC[C@@H](C)[C@H]1CC[C@H]2[C@@H](OC(=O)c3ccoc3)CCC[C@]12C	2.2	91.5

Further lines, with some results ahead:

fold change (FC) [2]	SMILES	Activity [1] [%]
2.7	CC(C)CCC[C@@H](C)[C@H]1CC[C@H]2[C@@H](OC(=O)c3cccc4ccccc34)CCC[C@]12C	82.3
2.7	CC(C)CCC[C@@H](C)[C@H]1CC[C@H]2[C@@H](OC(=O)c3cc4ccccc4[nH]3)CCC[C@]12C	84.5
0.9	CC(C)CCC[C@@H](C)[C@H]1CC[C@H]2[C@@H](OC(=O)c3ccccc3Cl)CCC[C@]12C	109
7.5	CC(C)CCC[C@@H](C)[C@H]1CC[C@H]2[C@@H](OC(=O)c3cccnc3O)CCC[C@]12C	23
0.9	COc1ccccc1C(=O)O[C@H]1CCC[C@]2(C)[C@@H]([C@H](C)CCCC(C)C)CC[C@@H]12	98
1.7	CC(C)CCC[C@@H](C)[C@H]1CC[C@H]2[C@@H](OC(=O)c3ccco3)CCC[C@]12C	95
0.9	COc1ccc(C(=O)O[C@H]2CCC[C@]3(C)[C@@H]([C@H](C)CCCC(C)C)CC[C@@H]23)cc1	113
1.2	CC(C)CCC[C@@H](C)[C@H]1CC[C@H]2[C@@H](OC(=O)c3ccccc3O)CCC[C@]12C	115
1.6	CC(C)CCC[C@@H](C)[C@H]1CC[C@H]2[C@@H](OC(=O)c3cccs3)CCC[C@]12C	109
